Results from ChEMBL document CHEMBL2169746, “Design, synthesis, and antitumor evaluation of 2,4,6-triaryl pyridines containing chlorophenyl and phenolic moiety” (Eur J Med Chem, 2012).

Key:
[1] = molecular target: DNA topoisomerase 2-alpha (Homo sapiens) (UniProt P11388); experiment: Inhibition of human DNA topoisomerase-2alpha-mediated relaxation of supercoiled pBR322 at 100 uM after 30 mins using ethidium bromide staining by agarose gel electrophoresis
Procedure, shortened: (§1)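 200 ng supercoiled pBR322 with 1 unit human topo IIα, with or without compound. Buffer was 10 mM Tris-HCl pH 7.9, 50 mM NaCl, 5 mM MgCl₂, 1 mM EDTA, 1 mM ATP and bovine serum albumin. Incubated 30 min at 30 °C, stopped with EDTA. Products run on 1% agarose gel, 25 V, 4 h, TAE buffer. Compound stocks 20 mM in DMSO.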

[2] = molecular target: DNA topoisomerase 2-alpha (Homo sapiens) (UniProt P11388); experiment: Inhibition of human DNA topoisomerase-2alpha-mediated relaxation of supercoiled pBR322 at 20 uM after 30 mins using ethidium bromide staining by agarose gel electrophoresis; procedure, shortened: as §1
HCT-15 = experiment: Cytotoxicity against human HCT15 cells after 2 days by cell counting kit-8 analysis; assay type: functional, cell-based; settings: HCT-15, 48 h
Procedure, shortened: (§2)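 Cells grown per supplier's instructions, seeded at 2-4 × 10⁴ cells/well and incubated overnight in medium with 10% FBS at 37 °C, 5% CO₂. On day 2, after 4 h FBS starvation, medium was replaced with medium containing graded compound concentrations. Absorbance read at 450 nm. IC50 from a four-parameter logistic fit. Three independent experiments in triplicate, mean ± S.D.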

T47D = experiment: Cytotoxicity against human T47D cells after 2 days by cell counting kit-8 analysis; assay type: functional, cell-based; settings: 48 h; procedure, shortened: as §2
[3] = molecular target: T1, DNA topoisomerase 1 (Homo sapiens) (UniProt P11387); experiment: Inhibition of recombinant human DNA topoisomerase-1-mediated relaxation of supercoiled pBR322 at 100 uM after 30 mins using ethidium bromide staining by agarose gel electrophoresis
T1 sequence (whole entry): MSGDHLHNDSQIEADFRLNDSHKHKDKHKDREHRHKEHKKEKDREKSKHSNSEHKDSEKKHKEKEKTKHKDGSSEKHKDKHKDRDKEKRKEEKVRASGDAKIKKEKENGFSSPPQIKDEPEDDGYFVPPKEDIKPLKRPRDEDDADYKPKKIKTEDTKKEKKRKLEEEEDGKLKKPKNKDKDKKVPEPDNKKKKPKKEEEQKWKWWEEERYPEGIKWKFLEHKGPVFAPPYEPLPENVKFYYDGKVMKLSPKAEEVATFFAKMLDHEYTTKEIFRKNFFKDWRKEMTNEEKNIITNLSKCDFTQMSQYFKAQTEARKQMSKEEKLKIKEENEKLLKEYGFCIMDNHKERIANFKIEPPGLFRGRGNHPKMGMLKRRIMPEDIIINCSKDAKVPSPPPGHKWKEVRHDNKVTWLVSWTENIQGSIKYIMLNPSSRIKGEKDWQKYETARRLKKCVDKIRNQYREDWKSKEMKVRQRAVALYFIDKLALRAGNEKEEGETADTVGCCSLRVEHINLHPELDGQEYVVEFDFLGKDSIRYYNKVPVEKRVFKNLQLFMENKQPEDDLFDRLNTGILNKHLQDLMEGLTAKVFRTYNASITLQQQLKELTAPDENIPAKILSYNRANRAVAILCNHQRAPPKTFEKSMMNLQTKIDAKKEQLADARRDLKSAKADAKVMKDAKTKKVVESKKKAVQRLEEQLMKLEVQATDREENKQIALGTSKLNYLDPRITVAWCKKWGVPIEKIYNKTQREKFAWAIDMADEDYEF
Procedure, shortened: (§3)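 Compounds from 20 mM DMSO stocks. 100 ng pBR322 plasmid DNA with 1 unit recombinant human topo I, with or without compound, 37 °C for 30 min. Relaxation buffer was 10 mM Tris-HCl pH 7.9, 150 mM NaCl, 0.1% BSA, 1 mM spermidine. Relaxation of supercoiled DNA assessed by gel imaging.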

[4] = molecular target: T1, DNA topoisomerase 1 (Homo sapiens); experiment: Inhibition of recombinant human DNA topoisomerase-1-mediated relaxation of supercoiled pBR322 at 20 uM after 30 mins using ethidium bromide staining by agarose gel electrophoresis; procedure, shortened: as §3
DU-145 = experiment: Cytotoxicity against human DU145 cells after 2 days by cell counting kit-8 analysis; assay type: functional, cell-based; settings: DU-145, 48 h; procedure, shortened: as §2
HEK293 = experiment: Cytotoxicity against human HEK293 cells after 2 days by cell counting kit-8 analysis; assay type: cell-based; settings: HEK293, 48 h; procedure, shortened: as §2

Chain of DNA topoisomerase 2-alpha (Homo sapiens) (P11388 whole entry): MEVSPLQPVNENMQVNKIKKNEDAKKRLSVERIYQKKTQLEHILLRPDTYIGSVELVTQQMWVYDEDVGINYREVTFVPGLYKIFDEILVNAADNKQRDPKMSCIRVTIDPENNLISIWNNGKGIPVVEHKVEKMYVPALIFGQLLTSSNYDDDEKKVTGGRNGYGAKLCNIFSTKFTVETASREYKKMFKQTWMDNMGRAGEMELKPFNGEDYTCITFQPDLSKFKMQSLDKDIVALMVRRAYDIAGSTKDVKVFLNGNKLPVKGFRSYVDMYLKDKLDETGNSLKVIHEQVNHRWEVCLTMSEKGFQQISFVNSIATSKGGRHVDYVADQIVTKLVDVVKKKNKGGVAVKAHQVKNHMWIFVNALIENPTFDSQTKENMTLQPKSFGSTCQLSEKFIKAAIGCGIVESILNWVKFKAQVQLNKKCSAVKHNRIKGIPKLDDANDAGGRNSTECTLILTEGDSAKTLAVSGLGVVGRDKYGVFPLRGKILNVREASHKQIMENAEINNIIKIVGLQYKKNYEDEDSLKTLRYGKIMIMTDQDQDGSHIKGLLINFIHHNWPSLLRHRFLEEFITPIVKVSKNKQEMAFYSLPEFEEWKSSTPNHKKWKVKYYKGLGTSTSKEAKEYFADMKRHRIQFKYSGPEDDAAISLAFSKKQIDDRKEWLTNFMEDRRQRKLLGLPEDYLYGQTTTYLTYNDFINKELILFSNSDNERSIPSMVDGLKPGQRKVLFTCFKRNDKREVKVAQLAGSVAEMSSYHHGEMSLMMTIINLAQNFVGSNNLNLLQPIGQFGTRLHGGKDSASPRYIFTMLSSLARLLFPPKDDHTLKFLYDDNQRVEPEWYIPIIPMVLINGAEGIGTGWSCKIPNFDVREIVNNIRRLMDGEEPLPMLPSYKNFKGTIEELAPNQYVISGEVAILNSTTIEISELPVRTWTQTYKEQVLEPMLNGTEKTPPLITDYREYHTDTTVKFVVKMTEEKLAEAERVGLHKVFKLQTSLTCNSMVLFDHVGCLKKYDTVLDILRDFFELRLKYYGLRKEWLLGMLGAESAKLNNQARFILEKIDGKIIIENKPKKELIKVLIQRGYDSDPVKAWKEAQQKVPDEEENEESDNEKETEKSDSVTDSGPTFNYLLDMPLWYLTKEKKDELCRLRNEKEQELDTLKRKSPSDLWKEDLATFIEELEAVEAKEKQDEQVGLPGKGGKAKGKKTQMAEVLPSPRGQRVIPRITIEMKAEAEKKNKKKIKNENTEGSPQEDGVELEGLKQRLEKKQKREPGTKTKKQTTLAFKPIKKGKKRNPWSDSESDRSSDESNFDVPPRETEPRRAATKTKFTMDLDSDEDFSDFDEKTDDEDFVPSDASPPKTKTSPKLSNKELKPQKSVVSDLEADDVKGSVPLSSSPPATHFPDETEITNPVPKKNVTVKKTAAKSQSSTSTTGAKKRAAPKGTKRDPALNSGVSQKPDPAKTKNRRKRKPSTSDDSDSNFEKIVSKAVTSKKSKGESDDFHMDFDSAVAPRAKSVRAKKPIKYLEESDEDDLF

| SMILES | inhibition [1] [%] | inhibition [2] [%] | IC50 (HCT-15) [µM] | IC50 (T47D) [µM] | inhibition [3] [%] | inhibition [4] [%] | IC50 (DU-145) [µM] | IC50 (HEK293) [µM] |
| --- | --- | --- | --- | --- | --- | --- | --- | --- |
| Oc1ccc(-c2cc(-c3ccc(Cl)cc3)nc(-c3ccsc3)c2)cc1 | 83.6 | 67.1 | 6.24 | 5.49 | 47.7 | 30.7 | 6.94 | 4.86 |
| Oc1ccc(-c2cc(-c3cccc(Cl)c3)nc(-c3cccs3)c2)cc1 | 72.4 | 0 | 5.05 | 5.35 | 52.4 | 0 | 5.74 | 2.72 |
| Oc1ccc(-c2cc(-c3cccnc3)nc(-c3cccc(Cl)c3)c2)cc1 | 46.9 | 0 | 21.3 | 25.7 | 55.2 | 0 | 22.9 | 25.7 |
| Oc1ccc(-c2cc(-c3ccccc3)nc(-c3ccc(Cl)cc3)c2)cc1 | 80.9 | 44.6 | 6.92 | 4.27 | 68 | 55.2 | 7.27 | 4.81 |
| Oc1cccc(-c2cc(-c3ccc(Cl)cc3)nc(-c3ccccn3)c2)c1 | 59.4 | 13.1 | 13.5 | 13.9 | 30 | 0 | 8.09 | 14 |
| Oc1ccc(-c2cc(-c3ccc(Cl)cc3)nc(-c3cccs3)c2)cc1 | 77.2 | 22 | 6.47 | 6.45 | 38.8 | 0 | 7.66 | 4.52 |
| Oc1ccc(-c2cc(-c3cccc(Cl)c3)nc(-c3ccccn3)c2)cc1 | 67.5 | 0 | 28.2 | 27.9 | 59.4 | 0 | 35.2 | 25.4 |
| Oc1cccc(-c2cc(-c3ccccc3)nc(-c3cccc(Cl)c3)c2)c1 | 81.1 | 49.1 | 2.55 | 3.7 | 11.5 |  | 2.75 | 3.12 |
| Oc1ccc(-c2cc(-c3ccccc3)nc(-c3cccc(Cl)c3)c2)cc1 | 76.8 | 0.5 | 6.1 | 4.79 | 0 |  | 5.36 | 2.82 |
